This is a sample that favours compounds with a hit; in the whole collection about 2.3% have one here.
PLCb3 inh – PLC-beta3 (human) inhibition, primary screen. Q01970. AID 720704. 370,000 tested, 0.18% active. inhibition, % at 12.2 µM. Purified PLC-beta3, fluorogenic substrate, fluorescence; in the data active = inhibition above about 11%;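 note: 0% = median of compound wells on plate and 100% = full blocker control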
PLCg1 inh – PLC-gamma1 (human) inhibition, primary screen | P19174 | purified PLC-gamma1, fluorogenic substrate, fluorescence | inhibition, % at 12.2 µM | 370,000 tested, 0.84% active | AID 720700
ADAM17 inh – inhibits human ADAM17; P78536; recombinant ADAM17, EDANS/DABCYL FRET peptide cleavage; inhibition, % at 6.95 µM; 370,000 tested, 0.83% active;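 active = inhibition above the mean of compounds lying between control limits plus 3 SD, set per campaign, cut at about 8.5% in these data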;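 note: 0% = DMSO-only wells as the low control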
ADAM10 inh – inhibitors of human ADAM10; 370,000 tested, 0.62% active; O14672; recombinant ADAM10, EDANS/DABCYL FRET peptide cleavage, 3 h; inhibition, % at 7 µM;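 active = inhibition above a per-campaign cutoff equal to the mean of compounds falling between control-based bounds plus 3 SD, cut at about 20% in these data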;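 note: 0% = DMSO wells while the 100% control is not disclosed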
Tb MetRS inh – Trypanosoma brucei MetRS inhibition; inhibition, % at 11.9 µM; 360,000 tested, 0.4% active; purified T. brucei MetRS, ATP depletion, Kinase-Glo luminescence;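 active = inhibition above a per-plate cutoff of the control wells' mean inhibition plus 3 SD, cut at about 5.5% in these data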;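 note: 0% = DMSO wells median and 100% = median of wells with control inhibitor compound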
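Test system: purified T. brucei MetRS enzyme. Also added: ATP, methionine and E. coli bulk tRNA substrates. Compound: 11.9 µM single point. Schedule: 15 min enzyme-compound preincubation, 2 h reaction, 10 min detection, 25 °C. Signal: luciferase luminescence of residual ATP, Kinase-Glo. Evaluation: percent inhibition versus plate control medians. Controls: DMSO wells, low control.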
PLCgamma1 ctr – inhibits human PLC-gamma1 in PLC-beta3 counter-screen; shares compounds with PLCg1 inh; purified PLC-gamma1, fluorogenic substrate, fluorescence; inhibition, % at 12.3 µM; 3,300 tested, 3.1% active; AID 743258
PLCb3 confirm – human PLC-beta3 inhibition, confirmation. 3,300 tested, 1% active. purified PLC-beta3, fluorogenic substrate fluorescence. shares compounds with PLCg1 inh. inhibition, % at 12.3 µM; in the data active = inhibition above about 11%
* = called active by the depositor; . = no result given. Cut-off read from the data, not from the text of the source, unless noted: active = inhibition above about 9.5%; inactive = the rest.

SMILES | PLCb3 inh | PLCg1 inh | ADAM17 inh | ADAM10 inh | Tb MetRS inh | PLCgamma1 ctr | PLCb3 confirm
CC1CCCCN1C(=O)C(Cc1ccccc1)N1C(=O)C2CCCCC2C1=O (stereo unspecified) | 11* | 11* | 3 | 3 | 0 | -3 | -3
Cc1ccc(C(=O)NCC(=O)NCC(=O)OCC(=O)c2ccc(F)cc2)cc1 | -11 | 13* | -2 | -10 | 0 | -5 | -2
COc1ccc(CNc2cc(C)ccn2)cc1 | -1 | 1 | -3 | -3 | 1 | . | .
CCCC(=O)N1CCC(NS(=O)(=O)c2ccc3c(c2)CCN3C(C)=O)CC1 | 3 | 2 | -5 | -15 | . | . | .
O=C(NCC1CC1)c1onc(CSc2ccncc2)c1C(=O)NCC1CC1 | 3 | 2 | -1 | 3 | 0 | . | .
CCCCC(=O)Nc1ccc(C)c(O)c1 | 11* | 9.6* | 4 | 9 | -1 | 1 | 2
CCC(=O)Nc1ccc(C(=O)NNC(=O)COc2cc(C)ccc2C)cc1 | 12* | 7 | 2 | 6 | 1 | -4 | -5
CN1CCCCC1(C)C(=O)NCc1ccc(C(C)(C)C)cc1 (stereo unspecified) | 0 | 1 | -2 | 0 | 0 | . | .
COc1ccc(N2CCN(C(=O)CCc3ccc(S(=O)(=O)NCC(C)C)cc3)CC2)cc1 | 2 | 9.6* | 1 | 16 | 0 | 0 | 0
O=C(NC1CCCC1)C(c1ccccc1)N(C(=O)c1csnn1)c1ccccc1F (stereo unspecified) | 6 | 9.9* | 0 | 8 | 0 | 2 | -3
Cc1ccc(NC(=O)CSc2nnc(-c3ccc(S(=O)(=O)N4CCCC4)cc3)o2)cc1C | 3 | 12* | 2 | -7 | 0 | -5 | -4
O=C(c1ccc(F)cc1)N1CCN(C2CCCCC2)CC1 | 1 | 0 | -1 | -5 | -1 | . | .
CCCN1C(=O)CC(c2ccc(OC)c(OC)c2)C1=O (stereo unspecified) | 4 | 5 | 3 | -1 | 0 | . | .
CC1(C(=O)NCc2ccccc2Br)CCN1Cc1ccc2ccccc2c1 (stereo unspecified) | 0 | 2 | 8 | 19 | 0 | . | .
O=C(NCC(=O)N(c1cccnc1)C(C(=O)NC1CCCC1)c1cccs1)c1ccco1 (stereo unspecified) | 6 | 3 | -1 | 0 | 0 | . | .
O=C(CSc1n[nH]c(-c2ccccc2)n1)Nc1ccccc1O | -7 | 9.9* | 2 | -2 | 0 | -6 | -3
CCOC(=O)CC[C@@H]1CC[C@]2(CCCN(C(=O)c3ccccc3)C2)O1 | 0 | -2 | -1 | 1 | . | . | .
O[C@@H]1CN(CC2CCCCC2)[C@@H](c2ccccc2)C[C@H]1n1cc(C2CC2)nn1 | 6 | 9 | 7 | 2 | 1 | . | .
CC1CCN(C(=S)Nc2ccc(SC(F)F)cc2)CC1 | 4 | 11* | 6 | 9 | 0 | -1 | -5
COc1ccc(CCNC(=O)CSc2nnc3c(n2)[nH]c2ccc(F)cc23)cc1OC | 5 | 5 | 2 | -4 | 0 | . | .
C=CCn1c(SCc2cc(C(C)=O)ccc2OCC)nc2ccccc2c1=O | 2 | 0 | 6 | 10 | -1 | . | .
CCN1CCCC1CNC(=O)CCc1nc(-c2ccc(C)cc2)no1 (stereo unspecified) | 1 | 10* | 2 | 10 | -1 | 4 | -3
O=C(CSc1ncnc2c1oc1ccccc12)Nc1nc2ccccc2s1 | 8 | 9.6* | 1 | 10 | 0 | -5 | -5
O=C(Nc1nc(-c2ccccn2)cs1)c1cc2ccccc2o1 | -53 | -57 | -6 | -18 | 0 | . | .
FC(F)(F)COc1nc(OCC(F)(F)F)nc(N2CCN(c3ccccc3)CC2)n1 | 1 | 1 | -3 | 4 | -1 | . | .
SMILES | PLCb3 inh | PLCg1 inh | ADAM17 inh | ADAM10 inh | Tb MetRS inh | PLCgamma1 ctr | PLCb3 confirm
COc1ccccc1C(=O)COC(=O)/C=C/c1ccccc1 | -3 | 9.6* | -1 | 15 | 0 | -6 | -12
COc1ccccc1N1CCNC(C)C1=O (stereo unspecified) | -3 | -3 | 1 | 0 | 1 | . | .
CCCC(O)(c1ccc(Cl)cc1)C(CN1CCOCC1)c1ccccc1 (stereo unspecified) | 3 | 11* | 4 | 1 | -1 | 5 | 2
Cc1ccc(-c2noc(CCC(=O)NC3CCCC3)n2)cc1 | -4 | 0 | -1 | -3 | 0 | . | .
COc1cc(NC(C)=O)c2ncccc2c1NC(C)=O | -33 | -21 | -11 | -19 | -1 | . | .
C/C(=N\NC(=O)c1ccc([N+](=O)[O-])c(C)c1)c1ccccc1Cl | 2 | 4 | 3 | 11 | 0 | . | .
CC1Cc2ccccc2N1S(=O)(=O)c1ccc2c(c1)n(C)c(=O)c(=O)n2C (stereo unspecified) | 4 | 9.6* | 2 | 10 | -1 | -1 | 2
CC(=O)C1=CCC(c2ccccc2)N(Cc2ccccc2)C1 (stereo unspecified) | -3 | -2 | -2 | -8 | 0 | . | .
CN(C)S(=O)(=O)c1ccc(C(=O)NCCSc2ccc(Br)cc2)cc1 | 4 | 10* | 4 | 7 | -1 | -3 | 3
O=C(OCC(=O)c1c[nH]c2ccccc12)c1ccco1 | 11* | 6 | 5 | 4 | -1 | -8 | -3
COc1ccc(-c2noc(C3CCCN(C(=O)N[C@@H]4C[C@H]4c4ccccc4)C3)n2)cc1 (stereo partly specified) | 6 | 6 | 0 | 6 | . | . | .
CS(=O)(=O)N1CCCCC1c1cc(C(=O)Nc2ccccc2Cl)no1 (stereo unspecified) | 2 | -1 | -1 | -5 | 0 | . | .
CCOC(=O)CSc1nnc(Cn2c(=O)sc3ccccc32)n1-c1ccccc1C | 11* | 8 | 4 | 4 | 2 | 9.5* | -1
CCC(C)(C)NC(=O)C(c1ccc(OC)cc1)N(C(=O)CCC(=O)Nc1cc(C)on1)C1CC1 (stereo unspecified) | 2 | 11* | 5 | 2 | 0 | -3 | 0
C=C(C)C(=O)Nc1cccc(C2=NOC3(C2)C[C@@H](C(N)=O)N(C(=O)c2cc([N+](=O)[O-])cc([N+](=O)[O-])c2C)C3)c1 (stereo partly specified) | -14 | 10* | 8 | 8 | 0 | -7 | -2
COc1cc(CNc2nnnn2C)cc(OC)c1OC | -9 | -1 | 0 | -6 | 0 | . | .
Cn1c(=O)n(Cc2ccccc2)c(=O)c2c1nc1n2CCCN1CCc1ccccc1 | 1 | -3 | 3 | 9 | 0 | . | .
COc1ccc(OC)c(S(=O)(=O)NC(=O)C2(C)CCN2C(=O)CC2CCCC2)c1 (stereo unspecified) | 4 | 11* | -3 | -7 | 0 | -5 | -2

From PubChem BioAssay
